Shown are actives, neighbours in structure and some others; about 5.8% of the full set was active somewhere.
IDH1 R132H inh: inhibitors of human IDH1 R132H; O75874; IDH1 R132H reductase, diaphorase/resazurin fluorescence, 60 min; inhibition, % at 10 µM; 0.18% of 70,000 active; in the data active = inhibition above about 34%; inconclusive = no clear call, values can overlap the other calls; inactive = below about 11%;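 note: 0% = DMSO and 100% = no enzyme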
Pf Dd2 growth: blocks growth of Plasmodium falciparum Dd2 parasites | activity change, % at 10 µM | P. falciparum Dd2 growth, SYBR Green, 72 h; hits give low values | 2.3% of 94,000 active; in the data active = activity change below about -80%; inconclusive = no clear call, values can overlap the other calls
GASC1 inh: KDM4C (human) demethylase inhibition | Q9H3R0 | GST-KDM4C 2-372, H3K9me3 peptide, LANCE TR-FRET | inhibition, % at 12.5 µM | 0.15% of 96,000 active;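 active = mean replicate inhibition above about 25%, with at least 55% of replicates also reaching it, limit read from the data, passing the limit was not always enough; inconclusive = only one of those two conditions met; inactive = neither condition met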
Target sequence (Q9H3R0 2-372 limits assumed): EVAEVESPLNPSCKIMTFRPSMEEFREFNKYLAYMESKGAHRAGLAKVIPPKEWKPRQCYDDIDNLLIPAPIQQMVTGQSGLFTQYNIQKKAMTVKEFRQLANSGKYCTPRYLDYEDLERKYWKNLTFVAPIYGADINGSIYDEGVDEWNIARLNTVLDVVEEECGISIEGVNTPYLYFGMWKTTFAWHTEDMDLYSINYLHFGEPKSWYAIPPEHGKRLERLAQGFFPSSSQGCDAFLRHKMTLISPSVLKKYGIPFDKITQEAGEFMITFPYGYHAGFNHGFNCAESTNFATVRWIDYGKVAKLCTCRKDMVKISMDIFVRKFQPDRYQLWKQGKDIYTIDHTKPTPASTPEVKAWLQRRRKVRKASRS
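Assay system: GST-GASC-1 enzyme fragment 2-372 | Amount: 10 nM enzyme | Medium: HEPES buffer, pH 7.5, plus ascorbate | Reagent: H3K9me3 peptide substrate, Fe(II), 2-oxoglutarate | Doses: Single-point compound screen | Incubation: 30 min demethylation and 1 h detection at room temperature | Measured by: LANCE TR-FRET, excitation 340 nm, emissions 618 and 671 nm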
Tcruzi prolif: T. cruzi proliferation inhibition; inhibition, % at 8.34 µM; 5.9% of 77,000 active; T. cruzi beta-gal in NIH3T3, GalScreen luminescence, 90 h;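 active = mean inhibition above about 93%, with at least 55% of replicates each passing it, limit read from the data, passing the limit was not always enough; inconclusive = only one of those two conditions holds; inactive = neither condition holds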
* = called active by the depositor; ? = inconclusive; . = no result shown.

SMILES | IDH1 R132H inh | Pf Dd2 growth | GASC1 inh | Tcruzi prolif
CCCNC(=O)C[C@@H]1C[C@H]2c3cc(NC(=O)CC4CC4)ccc3O[C@H]2[C@@H](CO)O1 | 0.1 | 16.0 | -0.4 | -16.7
Cc1cc(Cl)c(S(=O)(=O)Nc2ccc(F)cc2)cc1OCC(N)=O | -0.1 | . | . | .
N#Cc1ccc(-c2ccc3c(c2)[C@H]2[C@H](CCN2C(=O)Cc2ccccc2)[C@@H](CO)N3)cc1 | . | -23.1 | -3.6 | 80.9
COc1ccc(NC(=O)Nc2ccc3c(c2)C(=O)N([C@@H](C)CO)C[C@@H](C)[C@H](CN(C)Cc2ccc(C(F)(F)F)cc2)OCCCC[C@@H](C)O3)cc1 | 0.1 | -85.5* | -0.2 | 72.0
CCCN(C)C[C@H]1OCCCC[C@@H](C)Oc2ccc(NS(=O)(=O)c3ccc(Cl)cc3)cc2C(=O)N([C@@H](C)CO)C[C@H]1C | 2.9 | -85.9* | 1.0 | 33.0
COC(=O)C1C(=O)c2c([nH]c(C(=O)OC(C)C)c2C)CC1C (centres undefined) | -0.3 | . | . | .
C[C@@H]1CN([C@H](C)CO)C(=O)c2c(c3ccccc3n2C)-c2ccccc2CO[C@@H]1CN(C)C(=O)c1cc(Cl)cc(Cl)c1 | . | -92.3* | -1.7 | .
CC(C)NC(=O)Nc1ccc2c(c1)C(=O)N([C@@H](C)CO)C[C@@H](C)[C@@H](CN(C)C(=O)Nc1ccc(C(F)(F)F)cc1)OCCCC[C@@H](C)O2 | 1.7 | -76.0 | -1.3 | 94.4
COc1ccc(S(=O)(=O)n2nc(C)cc2C)cc1N(C)S(=O)(=O)c1ccccc1 | 0.7 | . | . | .
COc1ccc2c3c([nH]c2c1)[C@H](CO)N(C(=O)Nc1ccc(F)cc1)CC31CCN(S(=O)(=O)c2ccccc2)CC1 | . | -87.6* | -0.2 | .
C[C@@H]1CCCCO[C@@H](CN(C)Cc2ccc(Cl)c(Cl)c2)[C@@H](C)CN([C@@H](C)CO)C(=O)c2cc(NC(=O)Nc3ccc4c(c3)OCO4)ccc2O1 | 4.3 | -32.4 | -1.9 | 98.3
CC(NS(=O)(=O)c1ccc(Cl)cc1)C(=O)Nc1c(F)cccc1F (centres undefined) | 0.0 | . | . | .
O=C(COc1ccccc1[N+](=O)[O-])Nc1ccc2oc(-c3ccc(Cl)cc3)nc2c1 | -0.2 | . | . | .
COc1ccccc1C#Cc1ccc2c(c1)[C@@H]1NCC[C@@H]1[C@H](CO)N2 | . | -90.2* | 0.1 | .
Cc1cc(OCC(=O)Nc2ccc(O)c(-c3nc4ccccc4s3)c2)ccc1Cl | -0.4 | . | . | .
COc1ccc2c3c(n(C)c2c1)[C@@H](CO)N(S(C)(=O)=O)CC31CCN(C(=O)CN(C)C)CC1 | . | -88.6* | 0.1 | .
C[C@@H]1CCCCO[C@@H](CN(C)C(=O)Nc2ccc(C(F)(F)F)cc2)[C@@H](C)CN([C@H](C)CO)C(=O)c2cc(NC(=O)NC3CCCCC3)ccc2O1 | -2.3 | -63.9 | -0.6 | .
CCCC(=O)N1CC2(CCN(C(=O)Nc3cccc(F)c3)CC2)c2c(n(C)c3cc(OC)ccc23)[C@H]1CO | . | -86.0* | -0.5 | .
COc1ccc(OC)c(S(=O)(=O)N2CCC(C(=O)Nc3ccccc3F)CC2)c1 | 0.0 | . | . | .
O=C(OCc1cccc([N+](=O)[O-])c1)c1ccc(NC(=O)c2ccco2)cc1 | 0.4 | . | . | .
C[C@@H]1CN([C@H](C)CO)C(=O)c2cc(NS(=O)(=O)c3cccs3)ccc2O[C@@H](C)CCCCO[C@@H]1CN(C)S(=O)(=O)c1ccc(F)cc1 | 1.8 | -89.5* | 1.8 | 51.7
CC(C)=CCC/C(C)=C/CCC1(C)Oc2c(c(O)cc3c2CN(C(CCC(=O)O)C(=O)O)C3=O)CC1O (centres undefined) | 0.2 | . | . | .
COc1cccc(CN2[C@H](CO)[C@@H](c3ccccc3)C23CN(Cc2ccccc2OC)C3)c1 | . | -89.6* | 0.8 | .
C[C@@H]1CN([C@H](C)CO)C(=O)c2cc(NC(=O)Nc3ccc(C(F)(F)F)cc3)ccc2O[C@@H](C)CCCCO[C@@H]1CN(C)Cc1ccc(Cl)c(Cl)c1 | . | -86.5* | -0.6 | 47.7
O=C(Nc1cc(C(F)(F)F)ccc1Cl)C(Cc1ccccc1)N1C(=O)C2C3C=CC(C4CC34)C2C1=O (centres undefined) | 0.0 | . | . | .
SMILES | IDH1 R132H inh | Pf Dd2 growth | GASC1 inh | Tcruzi prolif
C[C@H](CO)N1C[C@H](C)[C@H](CN(C)C(=O)Nc2ccc(F)cc2)OCCCC[C@H](C)Oc2ccc(NS(=O)(=O)c3cccs3)cc2C1=O | 0.0 | -43.0 | 0.6 | 59.3
C[C@@H]1CN([C@H](C)CO)C(=O)c2cc(NC(=O)Nc3ccccc3)ccc2O[C@@H](C)CCCCO[C@@H]1CN(C)Cc1ccc(C(F)(F)F)cc1 | 0.3 | -84.7* | -1.9 | 81.9
Cc1cc(OCC(=O)Nc2ccc3oc(-c4ccncc4)nc3c2)cc(C)c1Cl | -0.5 | . | . | .
COc1ccc(NC(=O)Nc2ccc3c(c2)C(=O)N([C@@H](C)CO)C[C@H](C)[C@H](CN(C)Cc2ccccc2)OCCCC[C@@H](C)O3)cc1 | . | -55.9 | -0.8 | 89.0
C[C@@H]1CCCCO[C@H](CN(C)CC2CCCCC2)[C@H](C)CN([C@H](C)CO)C(=O)c2cc(NC(=O)Nc3cccc4ccccc34)ccc2O1 | -0.8 | -87.7* | -5.5 | 122.3
C[C@@H]1CCCCO[C@H](CN(C)C(=O)CCC(F)(F)F)[C@@H](C)CN([C@H](C)CO)C(=O)c2cc(NC(=O)Nc3ccc4c(c3)OCO4)ccc2O1 | 0.7 | -82.6* | -1.3 | 87.8
C[C@@H]1CN([C@H](C)CO)C(=O)c2cc(NC(=O)Nc3ccc4c(c3)OCO4)ccc2O[C@@H](C)CCCCO[C@H]1CN(C)Cc1ccc(Cl)c(Cl)c1 | . | -89.1* | -4.0 | 95.8
O=C(C[C@@H]1C[C@H]2c3cc(NC(=O)NC4CCCCC4)ccc3O[C@H]2[C@H](CO)O1)NCc1ccccn1 | 101.5* | -43.7 | 87.9* | .
C/C=C/c1ccc2c(c1)O[C@@H](CN(C)Cc1ccc(C(=O)O)cc1)[C@H](C)CN([C@@H](C)CO)S2(=O)=O | 0.2 | 25.6 | 0.9 | .
Cc1ccc(S(=O)(=O)N(C)C[C@@H]2OCCCC[C@H](C)Oc3ccc(NC(=O)C4CCCCC4)cc3C(=O)N([C@@H](C)CO)C[C@H]2C)cc1 | . | -84.6* | -0.9 | 74.5
CO[C@H]1CN(C)C(=O)c2ccc(NS(=O)(=O)c3cccc(F)c3)cc2OC[C@H](C)N(Cc2cc(F)ccc2F)C[C@H]1C | 0.2 | -26.5 | 0.1 | .
O=C(CCn1c(=S)[nH]c2c(sc3ccccc32)c1=O)NC1CCCCC1 | 0.1 | . | . | .
C[C@@H]1CCCCO[C@H](CN(C)CC2CC2)[C@H](C)CN([C@H](C)CO)C(=O)c2cc(NC(=O)Nc3ccc(C(F)(F)F)cc3)ccc2O1 | . | -82.2* | -4.4 | 91.3
COc1ccc2c3c(n(C)c2c1)[C@@H](CO)N(Cc1cc(F)ccc1F)CC31CCN(C(=O)C2CC2)CC1 | . | -81.1* | -1.5 | .
COc1ccccc1-c1ccccc1[C@H]1[C@H](C#N)N(C(=O)C2CCC2)[C@H]1CO | . | -84.6* | -1.1 | .
COc1ccc(NC(=O)N(C)C[C@H]2Oc3c(NC(=O)CCCCCC(=O)Nc4ccccc4N)cccc3C(=O)N([C@@H](C)CO)C[C@@H]2C)cc1 | . | -25.5 | -2.0 | .
C[C@@H]1CCCCO[C@H](CN(C)S(=O)(=O)c2cccs2)[C@@H](C)CN([C@H](C)CO)C(=O)c2cc(NC(=O)Nc3ccc(F)cc3)ccc2O1 | . | -44.6 | 5.2 | -18.3
COc1ccc(CN(C)C[C@@H]2OCCCC[C@@H](C)Oc3ccc(NC(=O)NC(C)C)cc3C(=O)N([C@H](C)CO)C[C@H]2C)cc1 | 67.7* | -1.6 | ? | 37.0

Screens (PubChem)
